High-throughput results deposited in PubChem by Sanford-Burnham Center for Chemical Genomics.
Apaf-1 act – activators of human Apaf-1 apoptosome. O14727. Apaf-1 apoptosome caspase-3 activation, DEVD-Rh110 fluorescence; active compounds read low. activity change, negative = activation, % at 20 µM. actives 0.31% (n = 330,000);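 active means activity change at or below -40% at 20 µM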
Target sequence (O14727 whole entry, looked up): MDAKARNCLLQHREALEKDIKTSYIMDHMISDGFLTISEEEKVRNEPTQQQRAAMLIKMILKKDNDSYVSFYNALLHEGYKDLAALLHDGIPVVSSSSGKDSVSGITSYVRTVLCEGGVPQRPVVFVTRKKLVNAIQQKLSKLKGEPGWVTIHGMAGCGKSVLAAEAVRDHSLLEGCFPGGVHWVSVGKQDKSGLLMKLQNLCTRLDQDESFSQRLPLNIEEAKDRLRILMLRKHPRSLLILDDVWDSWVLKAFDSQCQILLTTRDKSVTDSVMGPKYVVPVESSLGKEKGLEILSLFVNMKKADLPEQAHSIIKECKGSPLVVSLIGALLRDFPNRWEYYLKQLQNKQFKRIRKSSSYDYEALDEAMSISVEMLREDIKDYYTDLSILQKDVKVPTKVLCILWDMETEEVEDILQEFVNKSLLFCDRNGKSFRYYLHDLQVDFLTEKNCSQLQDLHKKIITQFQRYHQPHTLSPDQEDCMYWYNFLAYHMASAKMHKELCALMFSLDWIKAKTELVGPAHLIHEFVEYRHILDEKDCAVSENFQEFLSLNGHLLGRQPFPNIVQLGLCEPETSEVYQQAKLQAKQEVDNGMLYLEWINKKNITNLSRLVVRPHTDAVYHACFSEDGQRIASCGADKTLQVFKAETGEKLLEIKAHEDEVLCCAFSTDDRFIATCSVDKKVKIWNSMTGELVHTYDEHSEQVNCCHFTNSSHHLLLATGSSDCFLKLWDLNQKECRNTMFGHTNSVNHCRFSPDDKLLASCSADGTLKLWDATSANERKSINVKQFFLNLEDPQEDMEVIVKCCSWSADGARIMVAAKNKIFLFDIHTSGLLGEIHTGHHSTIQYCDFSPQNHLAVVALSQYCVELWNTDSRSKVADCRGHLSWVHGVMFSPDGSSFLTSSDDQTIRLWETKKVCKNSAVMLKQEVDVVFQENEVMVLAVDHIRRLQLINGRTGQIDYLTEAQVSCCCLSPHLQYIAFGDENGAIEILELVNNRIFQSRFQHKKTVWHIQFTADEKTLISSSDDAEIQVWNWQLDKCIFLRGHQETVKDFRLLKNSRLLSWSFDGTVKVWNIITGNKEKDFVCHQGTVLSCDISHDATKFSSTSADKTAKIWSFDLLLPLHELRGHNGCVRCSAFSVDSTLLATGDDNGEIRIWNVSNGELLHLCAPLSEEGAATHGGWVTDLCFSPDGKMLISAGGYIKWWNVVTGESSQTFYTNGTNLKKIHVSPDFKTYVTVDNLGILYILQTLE
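Schedule: 30 min preincubation, 50 min reaction, room temperature / System: biochemical Apaf-1 apoptosome reconstitution / Medium: 20 mM HEPES pH 7.5 with CHAPS, BSA / Evaluation: Caspase-3 cleavage activity downstream of Apaf-1 activation / Detection: Caspase-3-released Rh110 fluorescence, 540 nm emission, 480 nm excitation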
Rh110 act interf – counter-screen for Apaf-1 activators: fluorescence interference | shares compounds with Apaf-1 act | Rh110 fluorescence interference, quenched caspase reaction, Ex480/Em540 | fluorescence interference (activity change), % at 20 µM, hits read low | 980 tested, under 10 active | AID 504616;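 active means mean activity change at or below -40% when tested at 20 µM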
Apaf-1 act conf2 – confirmation of human Apaf-1 activators | actives 5% (n = 980) | shares compounds with Apaf-1 act | reconstituted apoptosome caspase-3 activity, DEVD-Rh110 fluorescence; active compounds read low | activity change, negative = activation, % at 20 µM | AID 504617;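 active means mean activity change at or below -40%, meaning activation of 40% or more, at 20 µM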
Fluor interf act – counter-screen for Apaf-1 activators: fluorescence interference, dose response; 55 tested, under 10 active; fluorescence interference counterscreen, Apaf-1 activator assay; shares compounds with Apaf-1 act; EC50, µM; AID 588592; call rule not given here
* hit, by the source's call; nt = no result given. The list is a sample of the results.

SMILES	Apaf-1 act	Rh110 act interf	Apaf-1 act conf2	others
Cc1[nH]n(-c2ccccc2)c(=O)c1C(c1ccc(O)c([N+](=O)[O-])c1)c1c(C)[nH]n(-c2ccccc2)c1=O	87	nt	nt
COc1cc(-c2nc(C(=O)NC3CCN(Cc4ccccc4)CC3)cc3c2[nH]c2ccccc23)cc(OC)c1OC	41	nt	nt
O=C1C(NS(=O)(=O)c2cccs2)=C(N2CCN(c3cccc(C(F)(F)F)c3)CC2)C(=O)c2ccccc21	48	nt	nt
O=C(NCc1nnc(SCC(=O)N2CCCCCC2)o1)c1ccccc1F	-251*	8	13
CC(=O)[C@@]1(O)CCC2C3C=CC4=CC(=O)CC[C@]4(C)C3CC[C@@]21C (stereo partly specified)	-287*	9	11
COC(=O)c1c(N)n(-c2ccc(NC(C)=O)cc2)c2nc3ccccc3nc12	49	nt	nt
O=C1Cc2ccccc2C(=O)N1OCc1ccc(Cl)cc1Cl	68	nt	nt
CN1C[C@H](C(=O)N[C@]2(C)O[C@@]3(O)[C@@H]4CCCN4C(=O)[C@H](Cc4ccccc4)N3C2=O)CC2c3cccc4[nH]cc(c34)C[C@H]21 (stereo partly specified)	10	nt	nt
Cc1ccc(S(=O)(=O)N2CCN(c3nc(CN4CCCC4)nc4sc(C)c(C)c34)CC2)cc1	48	nt	nt
COc1ccc(-c2cc(C)no2)cc1S(=O)(=O)N1CCOc2ccccc21	-425*	9	14
COc1cc(OC)c(NC2=CC(=O)C(=O)c3ccccc32)cc1Cl	92	nt	nt
CC1=NN(c2ccc(F)cc2)C(=O)C1C(c1cccc(O)c1)c1c(C)[nH]n(-c2ccc(F)cc2)c1=O (stereo unspecified)	91	nt	nt
C[C@@H]1CCCCCCCCC(=O)OCCN[C@H](C)CCCCCCCCC(=O)OCCN[C@H](C)CCCCCCCCC(=O)OCCN1	68	nt	nt
CCOC(=O)c1c2ccc(OCC(=O)NN)cc2n2ccccc12	42	nt	nt
Cc1[nH]c2ccc(CNS(=O)(=O)c3ccc(S(=O)(=O)N4CCOCC4)cc3)cc2c1C	-48*	14	16
Cc1ccc(-c2csc(NC(=O)C3=NN(C4CCS(=O)(=O)C4)C(=O)CC3)n2)cc1 (stereo unspecified)	-58*	8	-21
CSc1ccc(/C=N/NC(=O)CNc2cccc3ccccc23)cc1	86	nt	nt
CC(Oc1ccc2ccccc2c1)C(=O)NNC(=O)Nc1ccccc1F (stereo unspecified)	-132*	-5	11
CC[C@]12c3[nH]c4ccc(OC)cc4c3CCN1C(=O)C(CC(=O)NC/C=C(\C)CCC=C(C)C)C[C@@H]2C(=O)N1CCN(C(=O)c2ccco2)CC1 (stereo partly specified)	40	nt	nt
CCN(CC)C(=O)Cn1cc(S(=O)(=O)CC(=O)N2CCOCC2)c2ccccc21	-56*	12	12
COc1cc2c(C#N)c(N3CCCCC3)nc(N)c2c(N)n1	97	nt	nt
COc1ccc(C(=O)Nc2ccccc2C(=O)NC(Cc2ccc(O)cc2)C(=O)NNC(=O)c2ccccc2Cl)cc1 (stereo unspecified)	-48*	3	16
CC1(C)Cc2ccccc2C2=NNC(=O)C2=N1	62	nt	nt
Nc1c(C(=O)NCc2ccc3c(c2)OCO3)c2nc3ccccc3nc2n1CCCN1CCOCC1	90	nt	nt
Cc1[nH]n(-c2ccccc2)c(=O)c1C(c1cccc([N+](=O)[O-])c1O)c1c(C)[nH]n(-c2ccccc2)c1=O	88	nt	nt
SMILES	Apaf-1 act	Rh110 act interf	Apaf-1 act conf2	others
Cn1nc(-c2ccc(Cl)cc2)nc2c(=O)n(C)c(=O)nc1-2	99	nt	nt
C#CCOCCOCCOCCNc1nc(N2CCN(C(=O)CCCCCCCCCCNC(=O)[C@@H](CCSC)n3cc(CCO)nn3)CC2)nc(N2CCN(C(=O)CCCCCCCCCCNC(=O)[C@H]([C@@H](C)CC)n3cc(CCCCN=C(N)N)nn3)CC2)n1	64	nt	nt
COCc1c(C(=O)OCC(=O)NCCN2C(=O)CSC2=O)oc2ccccc12	-67*	-4	5
O=C(NC1CCS(=O)(=O)C1)Oc1ccccc1 (stereo unspecified)	51	nt	nt
COc1ccc(C(=O)N(CCc2ccccc2)Cc2ccccc2)cc1S(=O)(=O)N1CCOCC1	45	nt	nt
CN(CC(=O)Nc1cccc(F)c1)C(=O)c1sc2ccccc2c1Cl	57	nt	nt
COc1ccccc1-c1nc2n(n1)C(c1cccs1)C(C(=O)Nc1cccnc1)=C(C)N2 (stereo unspecified)	-244*	-5	13
CCNC(=S)SCCOc1ccc(C)cc1	-127*	12	20
COc1ccccc1OCC(=O)NCC1CCCN(C(=O)c2ccccc2SC)C1 (stereo unspecified)	51	nt	nt
COn1c2c(c3c4nonc4ccc31)CCCC2	47	nt	nt	Fluor interf act=>100
Oc1c(Cl)cc(Cl)c2c1NCCC2	47	nt	nt
Cc1ccsc1C(=O)OCC(=O)Nc1c(C)n(C)n(-c2ccccc2)c1=O	-77*	3	9
O=c1[nH]c2ccc(S(=O)(=O)Nc3ccc(-c4nnc5n4CCCCC5)cc3)cc2o1	-154*	6	16
C=CC[C@@H](Cc1ccc(F)cc1)C(=O)OC[C@@H]1CCCN1C(=O)[C@@H](CC=C)CC(=O)N[C@@H](CO)Cc1ccccc1	40	nt	nt
CCCCCCCCCCCCOC(=O)C[N+](C)(C)C	46	nt	nt
Cc1ccc2ccc(C3C(=O)c4ccccc4C3=O)nc2c1	-170*	10	8
Cc1[nH]n(-c2ccccc2)c(=O)c1N=Nc1cccc(S(=O)(=O)N2CCOCC2)c1	46	nt	nt
CCOc1ccc(NC(=O)CN(C)C(=O)c2ccc(COc3ccccc3)cc2)cc1OCC	48	nt	nt
COc1ccc(C2CC(=O)Oc3c(C(CCN4CCCC(C)C4)c4ccc(N(C)C)cc4)c(OC)cc(OC)c32)cc1 (stereo unspecified)	49	nt	nt
COC(=O)c1cccnc1-n1c(=O)c2cccnc2n(Cc2cccc([N+](=O)[O-])c2)c1=O	-65*	-2	12
CC1CN(S(=O)(=O)c2cccc(C(=O)N(CCc3ccccc3)Cc3ccccc3)c2)CC(C)O1 (stereo unspecified)	45	nt	nt
Cc1cccc(C)c1N1CCN(c2n[nH]c(N)n2)CC1	-60*	3	19
CN1CCN(C2=C(NS(=O)(=O)c3ccccc3)C(=O)c3ccccc3C2=O)CC1	79	nt	nt
COc1ccc(C(=O)NCCc2nnc3ccc(SCC(=O)NCCc4ccc(OC)c(OC)c4)nn23)cc1	-410*	-4	9
O=C(/C=C\c1ccc2c(c1)OCO2)NC1(C(=O)Nc2ccc3c(c2)OCO3)CCCCC1	-87*	3	14
SMILES	Apaf-1 act	Rh110 act interf	Apaf-1 act conf2	others
O=C1C=C(Nc2ccccc2C(=O)O)c2ccccc2C1=O	91	nt	nt
CNC[C@H](CC1CCCCC1)NC[C@H](Cc1ccccc1)NCCC12CC3CC(CC(C3)C1)C2	74	nt	nt
Cc1ccc(N(CC2=NCCN2)c2cccc(O)c2)cc1	-2	nt	nt
COc1cc(/C=C2\C(=O)N(c3ccc(S(N)(=O)=O)cc3)N=C2C)ccc1OC(=O)c1ccco1	91	nt	nt
CN(C)C/C=C/C(=O)Nc1cccc(-c2c[nH]c3ncnc(Oc4ccc(NC(=O)CC(=O)Nc5ccc(F)cc5)cc4F)c23)c1	63	nt	nt
C=CCn1c(N)c(C(=O)Nc2ccccc2)c2nc3ccccc3nc21	67	nt	nt
CN1CCc2cc3c(c4c2[C@H]1[C@H](O)c1ccccc1-4)OCO3	48	nt	nt
CCOc1ccc(OCc2ccc(C(=O)Nc3cccnc3)cc2)cc1	-51*	2	6
Cc1cccc(CCNS(=O)(=O)c2cnc[nH]2)c1	-46*	-4	8
CCCCCOC(=O)c1c(N)n(CCOC)c2nc3ccccc3nc12	94	nt	nt
CCCCCCC(=O)Nc1nc(C)c(-c2csc(Nc3cc(OC)ccc3OC)n2)s1	49	nt	nt
